Measurements: ChEMBL document CHEMBL1159207, “Structure and antimicrobial activity of diterpenes from the roots of Plectranthus hereroensis” (1994)
In brackets after ≈: the same amount, converted by molar mass.

How the values were obtained:
Vibrio cholerae = assay: Antimicrobial activity against Vibrio cholerae by twofold serial broth microdilution assay; assay type: functional
Pseudomonas aeruginosa = assay: Antimicrobial activity against Pseudomonas aeruginosa by twofold serial broth microdilution assay; assay type: functional
In short: (§1)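 Twofold serial broth microdilution in sterile Mueller-Hinton broth, over 500 µg/ml to 7.8 µg/ml. Samples were added as solutions in Me₂CO or MeOH, with solvent blanks included. After 24 h at 37°, MIC was taken as the lowest concentration that inhibited growth.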

Escherichia coli = assay: Antimicrobial activity against Escherichia coli by twofold serial broth microdilution assay; assay type: functional; in short: as §1
Shigella dysenteriae = assay: Antimicrobial activity against Shigella dysenteriae by twofold serial broth microdilution assay; assay type: functional
Candida albicans = assay: Antimicrobial activity against Candida albicans by twofold serial broth microdilution assay; assay type: functional
In short: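 Samples were added as Me₂CO or MeOH solutions, with solvent blanks. Incubation was 24 h at 37°. MIC was the lowest concentration preventing visible growth of the organism.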

Staphylococcus aureus = assay: Antimicrobial activity against Staphylococcus aureus by twofold serial broth microdilution assay; assay type: functional; in short: as §1
Enterococcus faecalis = assay: Antimicrobial activity against Streptococcus faecalis by twofold serial broth microdilution assay; assay type: functional; in short: as §1
Salmonella typhimurium = assay: Antimicrobial activity against Salmonella Typhimurium by twofold serial broth microdilution assay; assay type: functional, Salmonella enterica subsp. enterica serovar Typhimurium; settings: Salmonella enterica; in short: as §1

| Structure (SMILES) | MIC (Vibrio cholerae) [µg/mL] | MIC (Pseudomonas aeruginosa) [µg/mL] | MIC (Escherichia coli) [µg/mL] | MIC (Shigella dysenteriae) [µg/mL] | MIC (Candida albicans) [µg/mL] | MIC (Staphylococcus aureus) [µg/mL] | MIC (Enterococcus faecalis) [µg/mL] | MIC (Salmonella typhimurium) [µg/mL] |
| --- | --- | --- | --- | --- | --- | --- | --- | --- |
| CC(C)C1=C(O)C(=O)C2=C(C1=O)[C@H](O)C[C@H]1C(C)(C)CCC[C@]21C [HORMINONE] | 7.8 (≈ 23.5 µM) | 250 (≈ 752 µM) | ≥ 500 | ≥ 500 | 250 (≈ 752 µM) | 7.8 (≈ 23.5 µM) | ≥ 500 | ≥ 500 |
| C=CCC1=C(O)C(=O)C2=C(C1=O)[C@H](O)C[C@H]1C(C)(C)CCC[C@]21C | – | 250 (≈ 757 µM) | ≥ 500 | ≥ 500 | 125 (≈ 378 µM) | – | ≥ 500 | ≥ 500 |
